The source made the active and inactive calls. The calls are words filed in the database; no cut-off is given here.
Assays:
dsDNA [1] = test: Displacement thiazole orange from double stranded DNA (unknown origin) in tris-KCL buffer after 30 mins by FID assay; assay type: nucleic-acid assay
Summary of the method: (§1)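 Thiazole orange displacement: pre-folded G4 or duplex DNA (0.25 μM) with TO (0.50 μM) in 100 mM Tris–KCl pH 7.4, 30 min rt; compound added stepwise, 3 min equilibration each, spectra excited at 501 nm. Percent TO displaced = 100 − (FA×100/FA0) from emission area; DC50 read from displacement-versus-concentration plot.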

dsDNA [2] = test: Binding affinity to 6-FAM/TAMRA labeled double stranded DNA (unknown origin) in potassium cacodylate buffer assessed as change in melting temperature at 1 uM at pH 7.4 by FRET-Based DNA melting assay; assay type: nucleic-acid assay
Summary of the method: (§2)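 FRET melting: FAM/TAMRA dual-labelled oligos (G4: TG4AG3TG4AG3TG4A2G2; duplex: CA5T5GCA5T5G) annealed at 400 nM in 60 mM potassium cacodylate pH 7.4 (95 °C 5 min, cool 0.1 °C/min). Melting run on 200 nM oligo ± 1 μM ligand; excitation 480 nm, emission 530 nm, 37–95 °C, 30 reads per °C. ΔTm versus ligand-free DNA.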

Quadruplex DNA [3] = test: Binding affinity to cMYC G-quadruplex DNA G to A mutant promoter sequence (unknown origin) transfected in human Hela cells assessed as reduction in c-MYC promoter-linked expression at 1 to 1.5 uM incubated for 36 hrs by dual-luciferase reporter gene assay relative to control; assay type: cell-based
Summary of the method: (§3)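 Dual luciferase in HeLa: 0.2 μg c-MYC Del4 firefly reporter (wild-type or G-to-A mutant G-rich region) co-transfected with 30 ng pRL-TK Renilla control, Lipofectamine 2000, serum-free DMEM; after 8 h switched to complete medium with ligand at 1 or 1.5 μM. Lysed at 36 h; firefly activity normalised to Renilla.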

[4] = Cytotoxicity against human NKE cells assessed as reduction in cell viability after 24 hrs by XTT assay; assay type: cell-based
Summary of the method: (§4)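 XTT viability: HeLa (DMEM), A549 (Ham's F12K) or NKE (glutamine-supplemented RPMI 1640), all with 10% FBS, 37 °C, 5% CO2; 10^4–10^5 cells/well exposed to 0–50 μM compound for 24 h, in triplicate. XTT/PMS added 2 h at 37 °C; absorbance 450 nm; viability as percent of untreated control.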

Quadruplex DNA [5] = test: Binding affinity to 6-FAM/TAMRA labeled cMYC G-quadruplex DNA (unknown origin) in potassium cacodylate buffer assessed as change in melting temperature at 1 uM at pH 7.4 by FRET-Based DNA melting assay; assay type: nucleic-acid assay; summary of the method: as §2
Quadruplex DNA [6] = test: Binding affinity to cMYC G-quadruplex DNA (unknown origin) assessed as reduction in fluorescence intensity at 0.25 uM by fluorimetric titration relative to control; assay type: nucleic-acid assay
Summary of the method: (§5)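 Fluorimetric titration: unlabelled pre-folded G4 (TG4AG3TG4AG3TG4A2G2) or duplex (CA5T5GCA5T5G) DNA added stepwise to 0.25 μM ligand in filtered, degassed 100 mM Tris·KCl pH 7.4; 25 °C, 1 cm quartz cuvette, excitation 300 nm. Apparent Kd from fitting emission intensity against [DNA] to a one-site Hill equation.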

Quadruplex DNA [7] = test: Displacement thiazole orange from cMYC G-quadruplex DNA (unknown origin) in tris-KCL buffer after 30 mins by FID assay; assay type: nucleic-acid assay; summary of the method: as §1
A549 = test: Cytotoxicity against human A549 cells assessed as reduction in cell viability after 24 hrs by XTT assay; assay type: functional, cell-based; settings: A549, 24 h; summary of the method: as §4
dsDNA [8] = test: Binding affinity to double stranded DNA (unknown origin) assessed as reduction in fluorescence intensity at 0.25 uM by fluorimetric titration relative to control; assay type: nucleic-acid assay; summary of the method: as §5
dsDNA [9] = test: Binding affinity to double stranded DNA (unknown origin) in tris-KCL buffer by fluorimetric titration assay; assay type: nucleic-acid assay; summary of the method: as §5
HeLa [10] = test: Cytotoxicity against human HeLa cells assessed as reduction in cell viability after 24 hrs by XTT assay; assay type: functional, cell-based; summary of the method: as §4
Quadruplex DNA [11] = test: Binding affinity to cMYC G-quadruplex DNA (unknown origin) in tris-KCL buffer by fluorimetric titration assay; assay type: nucleic-acid assay; summary of the method: as §5
Quadruplex DNA [12] = test: Binding affinity to cMYC G-quadruplex DNA in human HeLa cells assessed as reduction in cMYC protein expression at 1 uM after 24 hrs by Western blot analysis relative to control; assay type: cell-based
Summary of the method: (§6)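 Western blot, HeLa: 24 h ligand exposure at 1.0, 1.5 or 2.0 μM; lysis in 20 mM Tris/100 mM NaCl/1 mM EDTA/0.5% Triton X-100, protein by Folin-Lowry; 70 μg on 12% SDS-PAGE, nitrocellulose, 4% BSA block; rabbit anti-c-MYC and mouse anti-GAPDH overnight at 4 °C, HRP secondaries 2 h; bands quantified densitometrically.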

Quadruplex DNA [13] = test: Binding affinity to cMYC G-quadruplex DNA (unknown origin) assessed as induction of red shift at 0.25 uM in presence of increasing concentration of DNA by fluorimetric titration relative to control; assay type: nucleic-acid assay; summary of the method: as §5
dsDNA [14] = test: Binding affinity to double stranded DNA (unknown origin) assessed as increase in emission intensity at 0.25 uM by fluorimetric titration relative to control; assay type: nucleic-acid assay; summary of the method: as §5
Quadruplex DNA [15] = test: Binding affinity to cMYC G-quadruplex DNA in human HeLa cells assessed as reduction in cMYC protein expression after 24 hrs by Western blot analysis; assay type: cell-based; summary of the method: as §6
Quadruplex DNA [16] = test: Binding affinity to 6-FAM/TAMRA labeled cMYC G-quadruplex DNA (unknown origin) in potassium cacodylate buffer assessed as change in melting temperature at 1 uM at pH 7.4 in presence of 1 to 200 equiv calf thymus DNA by FRET-Based DNA melting assay; assay type: nucleic-acid assay
Summary of the method: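 Competition FRET melting: 0.2 μM FAM/TAMRA-labelled c-MYC G4 oligo with 1 μM ligand plus unlabelled calf-thymus duplex DNA at 1–200 equivalents of G4; ΔTm followed (excitation 480 nm, emission 530 nm, 37–95 °C ramp).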

Quadruplex DNA [17] = test: Binding affinity to cMYC G-quadruplex DNA in human HeLa cells assessed as reduction in cMYC protein expression at 1.5 uM after 24 hrs by Western blot analysis relative to control; assay type: cell-based; summary of the method: as §6
Quadruplex DNA [18] = test: Effect on native parallel topology of cMYC G-quadruplex DNA (unknown origin) assessed as formation of positive band at 260 nm up to 10 equiv concentration by CD spectroscopy; assay type: nucleic-acid assay
Quadruplex DNA [19] = test: Binding affinity to cMYC G-quadruplex DNA in human HeLa cells assessed as induction of DNA damage by measuring increase in gammaH2AX foci at 1 to 2 uM measured after overnight incubation by alexafluor-647-based flow cytometry; assay type: cell-based
Summary of the method: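 γH2AX flow cytometry: HeLa treated overnight with 1 or 2 μM ligand, trypsinised, fixed in 1% paraformaldehyde 30 min rt, permeabilised with 0.03% saponin 20 min, then stained 3 h with Alexa Fluor 647 anti-γH2AX (1:100 in PBS + 0.1% FBS).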

Quadruplex DNA [20] = test: Binding affinity to wild type cMYC G-quadruplex DNA promoter sequence (unknown origin) transfected in human Hela cells assessed as reduction in c-MYC promoter-linked expression at 1 uM incubated for 36 hrs by dual-luciferase reporter gene assay relative to control; assay type: cell-based; summary of the method: as §3
Quadruplex DNA [21] = test: Binding affinity to cMYC G-quadruplex DNA in human HeLa cells assessed as reduction in cMYC protein expression at 2 uM after 24 hrs by Western blot analysis relative to control; assay type: cell-based; summary of the method: as §6
[22] = Drug level in human HeLa cell nucleus at 0.5 uM measured after overnight incubation by NucRed647-staining based confocal microscopy; assay type: ADME, subcellular
Summary of the method: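 Confocal: HeLa on coverslips treated overnight with 0.5 μM ligand, fixed 12 min in 1:1 acetone/methanol at −20 °C, nuclei stained with NucRed 647 Live 10 min in the dark; ligand localisation imaged by confocal laser scanning.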

Quadruplex DNA [23] = test: Binding affinity to wild type cMYC G-quadruplex DNA promoter sequence (unknown origin) transfected in human Hela cells assessed as reduction in c-MYC promoter-linked expression at 1.5 uM incubated for 36 hrs by dual-luciferase reporter gene assay relative to control; assay type: cell-based; summary of the method: as §3
HeLa [24] = test: Effect on GAPDH protein expression in human HeLa cells at 1 to 2 uM after 24 hrs by Western blot analysis relative to control; assay type: ADME, cell-based; summary of the method: as §6
Quadruplex DNA [25] = test: Binding affinity to cMYC G-quadruplex DNA (unknown origin) assessed as increase in emission intensity at 0.25 uM in presence of increasing concentration of DNA by fluorimetric titration relative to control; assay type: nucleic-acid assay; summary of the method: as §5
Quadruplex DNA [26] = test: Effect on native parallel topology of cMYC G-quadruplex DNA (unknown origin) assessed as formation of negative band at 240 nm up to 10 equiv concentration by CD spectroscopy; assay type: nucleic-acid assay
Quadruplex DNA [27] = test: Binding affinity to cMYC G-quadruplex DNA G to A mutant promoter sequence (unknown origin) transfected in human Hela cells assessed as reduction in c-MYC promoter-linked expression at 1.5 uM incubated for 36 hrs by dual-luciferase reporter gene assay relative to control; assay type: cell-based; settings: in the assay text read “wild-type promoter sequence” for “G to A mutant promoter sequence”; summary of the method: as §3

| Compound | DC50 (dsDNA [1]) [µM] | ΔTm (dsDNA [2]) [°C] | ΔTm (Quadruplex DNA [5]) [°C] | DC50 (Quadruplex DNA [7]) [µM] | Kd (Quadruplex DNA [11]) [µM] | IC50 [4] [µM] | IC50 (A549) [µM] | IC50 (HeLa [10]) [µM] | other results |
| --- | --- | --- | --- | --- | --- | --- | --- | --- | --- |
| COc1ccc(-c2ccc3c(c2)c2cc(CNc4ccc([N+](=O)[O-])cc4)ccc2n3CCCN(C)C)cc1 |  | 2.4 | 3.4 |  |  |  |  |  |  |
| COc1ccc(-c2ccc3c(c2)c2cc(CNc4ccc(Br)cc4C)ccc2n3CCCN(C)C)cc1 |  | 0.44 | 3.3 |  |  |  |  |  |  |
| COc1ccc(-c2ccc3c(c2)c2cc(CNc4nccs4)ccc2n3CCCN(C)C)cc1 |  | 1.15 | 3.2 |  |  |  |  |  |  |
| COc1ccc(-c2ccc3c(c2)c2cc(CNc4ccc(OCCCN(C)C)cc4)ccc2n3CCCN(C)C)cc1 | > 30 | 0.58 | 23.4 | 2.25 | 1.08 | > 50 | 6.4 | 2.5 | Activity (Quadruplex DNA [3]): inactive; inhibition (Quadruplex DNA [12]): 27%; Activity (Quadruplex DNA [13]): Active; Activity (dsDNA [14]): inactive; inhibition (Quadruplex DNA [15]): Dose-dependent effect; Activity (Quadruplex DNA [16]): Active; inhibition (Quadruplex DNA [17]): 57%; Activity (Quadruplex DNA [18]): inactive; Activity (Quadruplex DNA [19]): Active; inhibition (Quadruplex DNA [20]): 31%; inhibition (Quadruplex DNA [21]): 65%; Drug uptake [22]: Active; inhibition (Quadruplex DNA [23]): 45%; Activity (HeLa [24]): Non-Toxic; fold change (FC) (Quadruplex DNA [25]): 4.4; Activity (Quadruplex DNA [26]): inactive |
| COc1ccc(-c2ccc3c(c2)c2cc(CNc4ccc(O)cc4)ccc2n3CCCN(C)C)cc1 |  | 1.9 | 0.7 |  |  |  |  |  |  |
| COc1ccc(-c2ccc3c(c2)c2cc(CNc4ccc(C#CCN(C)C)cc4)ccc2n3CCCN(C)C)cc1 |  | 3.79 | 5 |  |  |  |  |  |  |

Further lines, with some results ahead:

| DC50 (dsDNA [1]) [µM] | ΔTm (dsDNA [2]) [°C] | ΔTm (Quadruplex DNA [5]) [°C] | DC50 (Quadruplex DNA [7]) [µM] | Kd (Quadruplex DNA [11]) [µM] | Compound | IC50 [4] [µM] | IC50 (A549) [µM] | IC50 (HeLa [10]) [µM] | other results |
| --- | --- | --- | --- | --- | --- | --- | --- | --- | --- |
| > 30 | 8.5 | 11.8 | > 25 | 7.17 | C#CCNCc1ccc2c(c1)c1cc(-c3ccc(OC)cc3)ccc1n2CCCN(C)C | > 50 | > 25 | 11.5 | Activity (Quadruplex DNA [3]): inactive; fold change (FC) (Quadruplex DNA [6]): 1.5; fold change (FC) (dsDNA [8]): 1.5; Kd (dsDNA [9]): 7.03 µM |
|  | 1.1 | 3.5 |  |  | COc1ccc(-c2ccc3c(c2)c2cc(CNC4CC4)ccc2n3CCCN(C)C)cc1 |  |  |  |  |
| > 30 | 9.5 | 13.6 | 8.01 | 5.72 | CCCCNCc1ccc2c(c1)c1cc(-c3ccc(OC)cc3)ccc1n2CCCN(C)C | > 50 | 4.3 | 2 | inhibition (Quadruplex DNA [27]): 14%; Kd (dsDNA [9]): 6.63 µM |
|  | 7.2 | 5.3 |  |  | COc1ccc(-c2ccc3c(c2)c2cc(CNCCCN(C)C)ccc2n3CCCN(C)C)cc1 |  |  |  |  |

— ChEMBL document CHEMBL4371043, “Dynamic Generation of G-Quadruplex DNA Ligands by Target-Guided Combinatorial Chemistry on a Magnetic Nanoplatform” (J Med Chem, 2019)
